From PMC3579011 (Molecular cancer research : MCR, 2012)
Positions of bridges follow the written chain, without caps; N, C: chain ends. No end group written: not given here.

Assays:
[1] = tested on: bladder and prostate tumor cells; experiment: Internalization of fluorescein-CLT1 with fibronectin or fibrinogen; assay type: cell-based, human; conditions: FN or FG each 30 µg/ml
Summary of the method: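 Cells were grown on vitronectin-coated coverslips and incubated 24 h with fluorescein-conjugated peptide in 2% serum with fibronectin or fibrinogen. They were then fixed in 4% paraformaldehyde and mounted in DAPI-containing medium. Internalization was scored by fluorescence microscopy at ×40 as the percentage of peptide-positive cells per optical field.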

DU145 cells [2] = experiment: LDH release cytotoxicity assay, DU145; assay type: cell-based
[3] = tested on: human bladder (J82, T24, UMUC3, TCCSUP), prostate (DU145), kidney (RCC4), breast (MDA-MB-231) and lung (A549) tumor cell lines; experiment: LDH release cytotoxicity assay, panel of tumor cell lines; assay type: cell-based; conditions: without CLT1
[4] = tested on: cathepsin D (lysosome leakage) in DU145, UMUC3 and J82 tumor cells; experiment: Cathepsin D in cytosolic fraction; assay type: cell-based, human; conditions: CLT1 75 µg/ml, 24 hours
Summary of the method: (§1)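 Cells were lysed by subcellular protein fractionation to obtain the cytoplasmic fraction, or in 2× SDS sample buffer. Proteins were run on SDS-PAGE and transferred to PVDF, with 0.05% Ponceau S staining to check equal loading. Blots were blocked in 5% BSA and probed overnight at 4°C with anti-cathepsin D or anti-LC3B, then detected with peroxidase-conjugated anti-rabbit or anti-mouse IgG and enhanced chemiluminescence.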

[5] = tested on: 786-0 kidney cancer cells; experiment: CLT1-induced cell death, 786-0; assay type: cell-based, human
angiogenic endothelium = conditions: cited from earlier work
[6] = tested on: LC3 in UMUC3 and J82 cells; experiment: LC3 conversion; assay type: cell-based, human; conditions: CLT1 25 µg/ml, 2% serum + FN, 24 hours
Summary of the method: as §1

[7] = tested on: bladder tumor cells (J82, T24, UMUC3, TCCSUP); experiment: LDH release cytotoxicity assay, bladder tumor cells; assay type: cell-based; conditions: CLT1 75 µg/ml, 24 hours; even in the presence of urine
[8] = tested on: primary human bladder epithelial cells (HBEC); experiment: LDH release cytotoxicity assay, primary bladder epithelial cells; assay type: cell-based; conditions: CLT1 75 µg/ml, 24 hours
Summary of the method: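 Primary human bladder epithelial cells were kept in serum-free Prostalife basal medium with supplements at 37°C and 5% CO2, and treated at about 50% confluence. Peptide diluted in water was added for 24 h in 2% serum alone, or with fibronectin or fibrinogen. Cell death was read as LDH release, expressed as a percentage of maximal release from camptothecin plus 100 nmol/L staurosporine.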

DU145 cells [9] = experiment: Uptake of fluorescein-CLT1 by fluorescence microscopy, DU145; assay type: cell-based, human; conditions: nocodazole 10 µM, 24 hours, versus DMSO
Summary of the method: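 DU145 cells were grown on vitronectin-coated coverslips and exposed 24 h to fluorescein-conjugated peptide alone or with nocodazole, with DMSO as vehicle. Cells were fixed in 4% paraformaldehyde and stained with DAPI. Uptake was scored by fluorescence microscopy at ×40 as the percentage of peptide-positive cells per optical field.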

[10] = tested on: DU145, UMUC3 and J82 cells; experiment: LDH release with autophagy inhibitor, DU145, UMUC3, J82; assay type: cell-based, human; conditions: bafilomycin A1 40–400 nM added 1 hour prior to CLT1 (25 µg/ml) + FN, 24 hours
Summary of the method: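 DU145, UMUC3 and J82 cells at about 50% confluence received 40 to 400 nmol/L bafilomycin A1 plus test peptide with fibronectin for 24 h. Cell death was measured as LDH release using a cytotoxicity detection kit. Values were normalized to background death of control cells treated without peptide in the same medium.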

For fibronectin, the “effect on CLT1 uptake / internalization” value [1] was “supports”, the “fibronectin concentration at which CLT1 cytotoxicity occurred” value (DU145 cells [2]; FN-depleted serum, CLT1 75 µg/ml, FN 3–100 µg/ml, within 24 hours, LDH release) was 10 µg/mL and the “effect of protein alone on tumor cell fate” value [3] was “no effect”.

For “CGLIIQKNEC (disulfide 1-10 (inferred)) [CLT1]”, the “cathepsin D in cytoplasmic fraction (indicator for lysosome leakage)” value [4] is given as “increased concentrations”, the “sensitivity to CLT1-induced cell death” value [5] is given as “largely resistant” and the “anti-angiogenic activity in vivo” value (angiogenic endothelium) is given as “strong anti-angiogenic activity”. For the same molecule, the “CLT1 concentration at which cytotoxicity reached a plateau” value (DU145 cells [2]; CLT1 7.5–150 µg/ml, 2% serum + 30 µg/ml fibronectin, 24 hours, LDH release) was 75 µg/mL, the “cell death in the absence of plasma fibronectin” value (DU145 cells [2]; prostate tumor cells, FN-depleted serum) was “minimal cell death” and the “LC3 conversion (autophagy marker)” value [6] was “causes LC3 conversion”. The “cell death of bladder cancer cells” value [7] was “extensive cell death” and the “cytotoxic activity in primary bladder epithelial cells” value [8] was “largely inactive”.

In the case of `COC(=O)Nc1nc2ccc(C(=O)c3cccs3)cc2[nH]1` [nocodazole, reference compound], the “effect on CLT1 cytotoxicity (LDH release)” value (DU145 cells [2]; nocodazole 10 µM, CLT1 75 µg/ml, 24 hours, versus DMSO) is reported as “significantly reduced” and the “effect on CLT1 uptake” value (DU145 cells [9]) is reported as “inhibited”.

In the case of fibrinogen, the “effect on CLT1 uptake / internalization” value [1] is reported as “largely prevents”.

With `CO/C1=C\C(C)=C\[C@@H](C)[C@@H](O)[C@@H](C)C/C(C)=C/C=C/[C@H](OC)[C@@H]([C@@H](C)[C@@H](O)[C@H](C)[C@@]2(O)C[C@@H](O)[C@H](C)[C@@H](C(C)C)O2)OC1=O` [bafilomycin A1, Bafilomycin A1] the “effect on CLT1 cytotoxicity (LDH release)” value [10] was “significantly reduced”.
